SMILES strings stand for the structures. Calls of active or inactive are those of the source. The rule behind the calls is not given here. Bounds are passed on as bounds.

This is an account of results in ChEMBL document CHEMBL1147067, “Inhibitors of metabolism rescue cell death in Huntington's disease models” (Proc Natl Acad Sci U S A, 2007).

Series [1] is filed under the species Rattus norvegicus. The series can be described thus: Activation of ERK in […] rat striatal neuronal N548 mutant cells at 10 uM after 6 hrs by Western blotting. As to conditions: 50 uM, in the assay text read “50 uM” for “10 uM”. The gist of the method: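 N548 mutant htt-expressing striatal cells were exposed to compound or vehicle (0.1% DMSO) in serum-deprived medium (0.5% FCS, 39°C). Lysates were analysed by Western blotting with a phospho-specific antibody against threonine 202/tyrosine 204 ERK. Total ERK and tubulin served as controls.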

The species named for series [2] is Rattus norvegicus. The series is described as follows: Activation of AKT in rat striatal neuronal N548 mutant cells at 50 uM by Western blotting. The essentials: (§1)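 N548 mutant htt-expressing striatal cells were treated with compound or vehicle (0.1% DMSO) in serum-deprived medium (0.5% FCS, 39°C) or in 10% serum medium. Lysates were Western blotted with phospho-specific antibodies against AKT Ser473, AKT Thr308 and ERK Thr202/Tyr204. Total AKT, total ERK and tubulin served as controls. The concentration series was read at 8 h.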

Series [3] concerns Drosophila. The series can be described thus: Cell death rescue of neuronal cells in drosophila Huntington's disease model. It is filed as functional, organism-based. The essentials: (§2)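 Flies of Drosophila HD strain 8534, which express human htt 1–170 with 120Q in the eye, were fed compound mixed into food (renewed every 2 days) or vehicle (0.1% DMSO) at 25°C. Rhabdomeres per ommatidium were counted by the pseudopupil technique at 9 days post-eclosion, blinded, with equal numbers of males and females. 8–10 flies per treatment, 35 ommatidia each; Student's t test.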

The subject of series [4] is Drosophila. The series can be described thus: Toxicity in drosophila Huntington's disease model. In kind it is organism-based. As to conditions: in vivo.
Series [5] in a line: Cell death rescue in rat striatal neuron N548 mutant cells relative to rotenone. In kind it is functional.
Series [6] is described as follows: Toxicity in rat striatal neuronal N548 mutant cells. As to conditions: read-out: TC50 (the source's name).
The test system of series [7] is Caenorhabditis elegans. The series can be described thus: Toxicity in Caenorhabditis elegans Huntington's disease model. As to conditions: for TC50: caenorhabditis elegans, in vivo. In kind it is organism-based.
For series [8], the system named is Caenorhabditis elegans. The series can be described thus: Cell death rescue of ASH neuronal cells in Caenorhabditis elegans Huntington's disease model. It is filed as functional, organism-based. The essentials:
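pqe-1;Htn-Q150 C. elegans L1 larvae, which express human htt 1–171 with 150Q in ASH neurons, were kept at 15°C in liquid S medium with E. coli OP50 and compound or DMSO (1.5%). A starvation variant used L1-arrested larvae without food at 25°C. ASH survival was scored as GFP fluorescence in live animals, 100 neurons in more than 50 animals per treatment per time point.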

A short description of series [9]: Cell death rescue in rat striatal neuron N548 mutant cells. It is filed as functional.
The species entered for series [10] is Rattus norvegicus. The series can be described thus: Cell death rescue in rat striatal neuronal N548 mutant cells by calcein acetoxymethyl ester assay. It is filed as functional. The essentials: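 N548 mutant cells in serum-deprived medium (0.5% FCS, 39°C) were treated across a dose range. Viability was read by calcein acetoxymethyl ester fluorescence and expressed as fold increase over DMSO-treated cells. Triplicate wells, mean ± SD.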

Series [11] is filed under the species Rattus norvegicus. The series is described as follows: Cell death rescue in rat striatal neuronal N548 mutant cells analysed every day for 7 days at 10 uM by trypan blue dye-exclusion assay. In kind it is functional. The essentials: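 Death was induced in N548 mutant cells by switching to 0.5% FCS medium at 39°C, with compound or DMSO present. Viability was measured daily for 7 days by automated trypan blue (0.4%) dye exclusion, counting at least 200 cells per sample and reporting % trypan blue-negative cells. Two independent experiments were run, each in duplicate.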

For series [12], the species on record is Rattus norvegicus. The series can be described thus: Cell death rescue in rat striatal neuronal N548 mutant cells at 10 uM after 2 days by calcein acetoxymethyl ester assay in presence of U0126. It is filed as functional.
The species entered for series [13] is Rattus norvegicus. The series is described as follows: Cell death rescue in rat striatal neuronal N548 mutant cells at 10 uM after 2 days by calcein acetoxymethyl ester assay in presence of LY-294002. It is filed as functional.
Series [14] concerns Drosophila. The series can be described thus: Decrease in rhabdomere degeneration in Drosophila photoreceptor assessed as number of rhabdomeres per ommatidium at day 9. It is filed as functional, organism-based. The essentials:
as §2

The species entered for series [15] is Rattus norvegicus. The series can be described thus: Activation of ERK in rat striatal neuronal N548 mutant cells at 50 uM by Western blotting. The essentials: as §1
The species entered for series [16] is Rattus norvegicus. The series is described as follows: Activation of AKT in DNA-deficient rat striatal neuronal N548 mutant cells at 10 uM after 6 hrs by Western blotting.
Series [17] is filed under the species Rattus norvegicus. The series is described as follows: Activation of ERK in rat striatal neuronal N548 mutant cells at 10 uM by Western blotting. The gist of the method: as §1
The species named for series [18] is Rattus norvegicus. The series is described as follows: Cell death rescue in DNA-deficient rat striatal neuronal N548 mutant cells at 10 uM. It is filed as functional.
The species entered for series [19] is Rattus norvegicus. The series can be described thus: Activation of AKT in rat striatal neuronal N548 mutant cells after 8 hrs by Western blotting. The gist of the method: as §1
The target of series [20] is Glycogen synthase kinase-3 beta (Rattus norvegicus) (UniProt P18266). The series can be described thus: Activation of GSKbeta in rat striatal neuronal N548 mutant cells.
Series [21] in a line: Decrease in htt expression in rat striatal neuron N548 mutant cells assessed as visible htt aggregation after 12 hrs by Western blotting. Also noted: scale not given: the % may be the effect or the level left. In kind it is functional.
The species entered for series [22] is Rattus norvegicus. The series is described as follows: Activation of ERK in rat striatal neuronal N548 mutant cells after 8 hrs by Western blotting. The gist of the method:
as §1

Series [23] addresses MAP kinase p38 (Homo sapiens) (UniProt O15264+Q15759+Q16539+P53778). The series can be described thus: Activation of p38 MAPK in rat striatal neuronal N548 mutant cells.
For series [24], the species on record is Rattus norvegicus. The series is described as follows: Decrease in ATP levels in rat striatal neuronal N548 mutant cells after 8 hrs in serum-deprived medium by luminescence-based assay in presence of glucose. It is filed as functional. The gist of the method:
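N548 mutant cells were plated at 10^5 cells per 60-mm dish, treated, and after 8 h in serum-deprived medium were lysed. Total ATP was measured by luciferase luminescence (12 s integration), normalized to cell number, and expressed relative to untreated cells at 0 h (100%). Triplicate, mean ± SD.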

In series [25] the target is Glycogen synthase kinase-3 alpha (Rattus norvegicus) (UniProt P18265). The series is described as follows: Activation of GSKalpha in rat striatal neuronal N548 mutant cells.
Series [26] is filed under the species Rattus norvegicus. The series can be described thus: Activation of AKT in rat striatal neuronal N548 mutant cells at 10 uM by Western blotting. The gist of the method: as §1
For series [27], the species on record is Rattus norvegicus. The series is described as follows: Activation of NF-kappaB in rat striatal neuronal N548 mutant cells.
For series [28], the species on record is Rattus norvegicus. The series is described as follows: Suppression of cell death in rat striatal neuronal N548 mutant cells assessed as suppression of caspase 7 activation by Western blotting. In kind it is functional. The essentials:
(§3)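 Serum-deprived N548 mutant cells (0.5% FCS, 39°C) were treated with compound or DMSO. Cleaved active caspase 3 and caspase 7 fragments were detected by Western blotting, with tubulin as loading control.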

The species named for series [29] is Rattus norvegicus. The series is described as follows: Suppression of cell death in rat striatal neuronal N548 mutant cells assessed as suppression of caspase 3 activation by Western blotting. In kind it is functional. The gist of the method:
as §3

Series [30] deals with Tyrosine-protein kinase JAK2 (Rattus norvegicus) (UniProt Q62689). The series can be described thus: Activation of JAK2 in rat striatal neuronal N548 mutant cells.
Chain of Tyrosine-protein kinase JAK2 (Rattus norvegicus) (Q62689 whole entry): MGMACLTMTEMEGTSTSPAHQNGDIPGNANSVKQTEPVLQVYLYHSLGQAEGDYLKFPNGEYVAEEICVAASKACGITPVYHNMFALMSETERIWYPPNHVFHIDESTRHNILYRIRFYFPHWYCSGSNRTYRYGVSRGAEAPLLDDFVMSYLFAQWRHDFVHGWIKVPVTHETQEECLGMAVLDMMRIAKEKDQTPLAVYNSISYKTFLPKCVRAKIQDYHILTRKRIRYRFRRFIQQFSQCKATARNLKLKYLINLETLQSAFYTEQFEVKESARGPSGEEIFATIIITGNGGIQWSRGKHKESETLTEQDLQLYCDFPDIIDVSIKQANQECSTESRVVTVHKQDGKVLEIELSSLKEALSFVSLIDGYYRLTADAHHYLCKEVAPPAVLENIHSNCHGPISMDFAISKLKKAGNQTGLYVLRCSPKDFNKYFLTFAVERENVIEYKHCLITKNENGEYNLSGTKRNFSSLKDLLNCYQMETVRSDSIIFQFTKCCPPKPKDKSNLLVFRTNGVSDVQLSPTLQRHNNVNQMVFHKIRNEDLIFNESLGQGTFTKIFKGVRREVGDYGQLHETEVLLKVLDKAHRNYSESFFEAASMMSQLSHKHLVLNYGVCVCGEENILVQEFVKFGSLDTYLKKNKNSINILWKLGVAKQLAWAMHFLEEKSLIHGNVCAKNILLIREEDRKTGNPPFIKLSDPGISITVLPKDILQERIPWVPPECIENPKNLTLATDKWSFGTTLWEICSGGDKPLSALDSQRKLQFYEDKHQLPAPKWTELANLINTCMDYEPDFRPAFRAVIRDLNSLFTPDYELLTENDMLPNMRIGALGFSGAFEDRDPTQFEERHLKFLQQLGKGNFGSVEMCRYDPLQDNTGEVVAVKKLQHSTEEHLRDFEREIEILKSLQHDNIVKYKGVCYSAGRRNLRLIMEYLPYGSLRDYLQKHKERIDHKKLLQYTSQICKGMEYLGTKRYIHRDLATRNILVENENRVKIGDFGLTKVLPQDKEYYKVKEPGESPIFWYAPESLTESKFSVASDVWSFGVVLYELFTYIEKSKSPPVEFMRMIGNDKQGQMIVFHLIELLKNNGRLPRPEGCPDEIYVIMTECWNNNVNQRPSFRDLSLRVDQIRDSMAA

Chain of Glycogen synthase kinase-3 beta (Rattus norvegicus) (P18266 whole entry, looked up): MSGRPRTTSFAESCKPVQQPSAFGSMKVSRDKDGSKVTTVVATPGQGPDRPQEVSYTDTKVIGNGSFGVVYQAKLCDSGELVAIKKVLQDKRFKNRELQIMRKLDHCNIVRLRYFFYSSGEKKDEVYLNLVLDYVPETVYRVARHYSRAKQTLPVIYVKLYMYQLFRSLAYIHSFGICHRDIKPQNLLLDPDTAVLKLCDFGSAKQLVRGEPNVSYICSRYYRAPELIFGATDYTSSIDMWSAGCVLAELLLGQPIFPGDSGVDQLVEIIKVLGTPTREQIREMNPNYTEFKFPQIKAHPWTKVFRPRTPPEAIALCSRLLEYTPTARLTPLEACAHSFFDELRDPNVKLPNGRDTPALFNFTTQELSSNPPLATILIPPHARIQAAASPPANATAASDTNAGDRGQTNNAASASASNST
Chain of Glycogen synthase kinase-3 alpha (Rattus norvegicus) (P18265 whole entry): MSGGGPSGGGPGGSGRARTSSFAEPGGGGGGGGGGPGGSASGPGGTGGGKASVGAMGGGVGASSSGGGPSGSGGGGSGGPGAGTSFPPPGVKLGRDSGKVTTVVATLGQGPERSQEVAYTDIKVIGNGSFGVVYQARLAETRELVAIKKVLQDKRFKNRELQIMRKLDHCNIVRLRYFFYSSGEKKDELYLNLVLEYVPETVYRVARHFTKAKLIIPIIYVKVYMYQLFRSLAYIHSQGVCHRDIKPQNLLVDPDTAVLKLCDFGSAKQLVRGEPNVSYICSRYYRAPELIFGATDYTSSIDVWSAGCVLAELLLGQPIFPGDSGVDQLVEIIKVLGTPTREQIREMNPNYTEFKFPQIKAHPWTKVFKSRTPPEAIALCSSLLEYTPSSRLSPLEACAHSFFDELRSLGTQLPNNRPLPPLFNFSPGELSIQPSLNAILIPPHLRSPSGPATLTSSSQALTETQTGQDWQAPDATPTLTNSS

As for `CC(C)(C)OC(=O)N[C@@H](CC(=O)O)C(=O)CF`, the result in the series filed under Rattus norvegicus [1] and in the series filed under Rattus norvegicus [2] was Active.

For `O=[N+]([O-])c1ccc(O)c([N+](=O)[O-])c1` [2,4-DINITROPHENOL], the EC50 with Drosophila [3] came to 1250 µM; in the series on Caenorhabditis elegans [8], 700 µM; in series [9], 200 µM. The TC50 with Drosophila [4] is 10 mM; with Caenorhabditis elegans [7], 2000 µM. Also, the Activity in series [5] was 1. Besides, the CC50 in series [6] was found to be 16 mM.

`C=C(C)[C@H]1Cc2c(ccc3c2O[C@@H]2COc4cc(OC)c(OC)cc4[C@@H]2C3=O)O1` [ROTENONE]: the result in the series filed under Rattus norvegicus [10], in the series filed under Rattus norvegicus [11], in the series with Drosophila [14], in the series filed under Rattus norvegicus [15], in the series listed under Rattus norvegicus [16] and in the series filed under Rattus norvegicus [17] was Active. Besides, the outcome in the series listed under Rattus norvegicus [18], in the series listed under Rattus norvegicus [26], in the series filed under Rattus norvegicus [28], in the series listed under Rattus norvegicus [2] and in the series filed under Rattus norvegicus [29] was Active. Besides, the result (in the series listed under Rattus norvegicus [12]; in the series listed under Rattus norvegicus [13]; in series [20]; in series [23]; in the series filed under Rattus norvegicus [24]; in series [25]) was inactive. Besides, the outcome (in the series filed under Rattus norvegicus [27]; in series [30]) was inactive. Also, the EC50 in the series on Drosophila [3] came to 10 µM; with Caenorhabditis elegans [7] (Caenorhabditis elegans) it was 2000 nM; in the series on Caenorhabditis elegans [8], 2 µM; in series [9], 0.5 µM. Moreover, the TC50 came to 0.05 mM with Drosophila [4] and 16 µM with Caenorhabditis elegans [7]. In addition, the Activity entry in the series filed under Rattus norvegicus [19] is “Dose-dependent effect”; in series [21], < 1%; in the series filed under Rattus norvegicus [22], “Dose-dependent effect”. The CC50 in series [6] amounted to 0.04 mM.

`[F-].[Na+]` [SODIUM FLUORIDE] had an Activity in series [5] of 0.6. In series [6], the CC50 was 10 mM. In series [9], the EC50 came to 2000 µM.
